# AHR act – AHR activators, primary screen, cell-based, luminescence, luciferase reporter, human | Aryl hydrocarbon receptor (Homo sapiens), P35869 | AHR-responsive luciferase reporter cells | activation, % at 5 µM | 2.5% of 320,000 active; in the data active = activation above about 47%;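 note: 0% = vehicle wells and 100% = reference agonist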
# Tb MetRS inh – T. brucei MetRS inhibitors, primary screen, biochemical, luminescence. methionyl-tRNA synthetase (Trypanosoma brucei brucei). inhibition, % at 11.9 µM. 0.4% of 360,000 active. purified T. brucei MetRS, ATP depletion, Kinase-Glo luminescence. AID 624268, 2012;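 active = inhibition above a per-plate cutoff of the control wells' mean inhibition plus 3 SD, cut at about 5.5% in these data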;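 note: 0% = DMSO wells median and 100% = median of wells with control inhibitor compound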
#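 Test system: purified T. brucei MetRS enzyme. Also added: ATP, methionine and E. coli bulk tRNA substrates. Compound: 11.9 µM single point. Schedule: 15 min enzyme-compound preincubation, 2 h reaction, 10 min detection, 25 °C. Signal: luciferase luminescence of residual ATP, Kinase-Glo. Evaluation: percent inhibition versus plate control medians. Controls: DMSO wells, low control.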
# MsrA act – bovine MsrA enzyme activators, primary screen, biochemical, absorbance, HTS | Methionine sulfoxide reductase A (Bos taurus) | purified bovine MsrA, absorbance read-out | activation, % at 10.6 µM | 0.3% of 360,000 active | AID 602163, 2012; in the data active = activation above about 7.5%;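 note: 0% = vehicle and 100% = reference activator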
# AI-2 QS modul – Vibrio harveyi AI-2 quorum sensing modulators, primary screen, JMH597 strain, luminescence/OD600 ratio; activity change, % at 7.5 µM; 0.4% of 300,000 active; Vibrio harveyi JMH597 AI-2 luminescence/OD600 ratio, 9 h; hits give low values; strain lacks LuxN and CqsS sensors; 0 = neutral-control median; in the data active = activity change below about -75%, passing the limit was not always enough;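 note: luminescence divided by OD600 gain over 9 h not by final OD600 alone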
# MsrA inh – bovine MsrA enzyme inhibitors, primary screen, biochemical, absorbance, HTS. 0.75% of 360,000 active. purified bovine MsrA, absorbance read-out. inhibition, % at 15.5 µM. Methionine sulfoxide reductase A (Bos taurus); in the data active = inhibition above about 4.5%;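 note: 0% = vehicle wells with enzyme and 100% = reference inhibitor wells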
# m5-HT2A agonist – mouse Htr2a agonists via beta-arrestin recruitment, primary screen, cell-based, luminescence. 5-hydroxytryptamine receptor 2A (Mus musculus), P35363. CHO-K1 mHTR2A beta-arrestin complementation; percent of 30 µM serotonin response. activation, % at 7.6 µM. 0.66% of 360,000 active. AID 624169, 2012;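 active = activation above a run cutoff, the mean activation of all tested compounds plus 3 SD, cut at about 14% in these data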;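 note: 0% = plate median of compound wells and 100% = 30 µM serotonin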
# Target sequence (P35363 whole entry, looked up): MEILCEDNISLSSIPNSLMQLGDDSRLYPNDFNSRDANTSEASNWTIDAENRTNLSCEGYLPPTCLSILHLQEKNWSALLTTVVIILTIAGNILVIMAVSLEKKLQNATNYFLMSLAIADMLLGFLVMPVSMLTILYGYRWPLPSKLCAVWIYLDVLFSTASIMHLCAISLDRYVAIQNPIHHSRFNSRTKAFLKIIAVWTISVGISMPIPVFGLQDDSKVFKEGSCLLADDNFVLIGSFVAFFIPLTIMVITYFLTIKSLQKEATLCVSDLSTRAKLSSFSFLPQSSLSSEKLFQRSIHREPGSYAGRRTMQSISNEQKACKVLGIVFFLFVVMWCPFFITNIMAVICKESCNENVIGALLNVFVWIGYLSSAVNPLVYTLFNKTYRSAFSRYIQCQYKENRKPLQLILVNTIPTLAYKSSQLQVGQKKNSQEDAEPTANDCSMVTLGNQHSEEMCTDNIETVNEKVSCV
# JMH597 growth – Vibrio harveyi growth inhibition, confirmation, counter-screen for AI-2 quorum sensing project, JMH597 strain, OD600 absorbance; shares compounds with AI-2 QS modul; 9 h; lacks LuxN and CqsS sensors; growth inhibition, % at 7.5 µM; 1% of 750 active; AID 2726, 2010;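 active = every replicate shows growth inhibition above 50%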
# BB721 lum counter – luminescence inhibition in constitutive-on V. harveyi, confirmation, counter-screen for LuxS inhibitor project, strain BB721, luminescence readout; shares compounds with AI-2 QS modul; Vibrio harveyi BB721 luminescence, 9 h; inhibition, % at 7.5 µM; 95% of 750 active; AID 2727, 2010;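 active = inhibition above about 80% in every replicate, not just on average, limit read from the data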
# BB721 growth rt – growth inhibition of V. harveyi BB721, confirmation, cytotoxicity control for AI-2 quorum sensing inhibitors, strain BB721, absorbance OD600; growth inhibition, % at 7.5 µM; Vibrio harveyi BB721 growth, 9 h; shares compounds with AI-2 QS modul; 3% of 750 active;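 active = every replicate shows growth inhibition above 50%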
# JMH597 AI-2 mod – Vibrio harveyi AI-2 signaling luminescence modulation – JMH597 strain, confirmation; AID 2736, 2010; 97% of 750 active; shares compounds with AI-2 QS modul; inhibition, % at 7.5 µM; Vibrio harveyi JMH597 AI-2 quorum sensing luminescence, 9 h; luxN and CqsS knockout, AI-2 only;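 active = every replicate shows more than 75% inhibition of signal versus neutral control wells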
# Active calls of the source: *; · = no result given. The list is not random: actives were taken first. Their share in the collection is about 4.4%.
SMILES,AHR act,Tb MetRS inh,MsrA act,AI-2 QS modul,MsrA inh,m5-HT2A agonist,JMH597 growth,BB721 lum counter,BB721 growth rt,JMH597 AI-2 mod
O=C(/C=C/c1cccs1)NCc1ccccc1,12,0,-2,-90*,1,-2,9,97*,5,97*
O=C(COc1ccccc1)Nc1ccc(S(=O)(=O)NCc2ccco2)cc1,-2,-1,-14,-97*,1,0,13,100*,-57,100*
CN1CC(=O)N(CC(=O)Nc2cc(Cl)cc(Cl)c2)C1=O,1,0,0,-94*,0,-4,-10,98*,17,99*
S=C(c1cccs1)N1CCN(c2ccccc2)CC1,·,-1,-3,·,1,-5,·,·,·,·
CCOC(=O)c1ccc(S(=O)(=O)Nc2ccc3cn[nH]c3c2)cc1,20,-1,-1,-90*,-1,1,28,95*,28,97*
Cc1cccc(NC(=O)NCc2ccc3c(c2)OCO3)c1,29,0,-3,-87*,1,-8,-15,96*,12,96*
Cc1ccc(OCc2cc(C(=O)N(C)Cc3cnn(-c4ccccc4C)c3)no2)cn1,1,0,-5,15,0,2,·,·,·,·
COc1ccc(S(=O)(=O)N2CCCC2)cc1C(=O)O,-2,-1,-1,37,-1,-7,·,·,·,·
COc1ccccc1N1CCN(C(=O)c2cccc(N3C(=O)NC4CC3(C)Oc3c(OC)cccc34)c2)CC1 (stereo not drawn),4,0,-3,-83*,-1,2,-7,-5,-14,6
Cc1ccc(CNC(=O)/C=C/c2ccccc2Cl)cc1,0,0,3,-93*,0,-1,-4,96*,-3,97*
Cc1cc2occ(CC(=O)Nc3nnc(C4CC4)s3)c2cc1C,1,-3,-6,·,-1,2,·,·,·,·
O=C(Cn1nnc2ccccc2c1=O)Nc1ccc(S(=O)(=O)N2CCOCC2)cc1,1,-1,-4,-97*,-1,1,-10,99*,6,100*
NCCSC1CC(=O)N(c2ccc(Cl)c(Cl)c2)C1=O (stereo not drawn),6,0,0,-80*,0,5,3,90*,34,94*
O=C(Nc1ccccc1Cl)c1ccc(=O)[nH]n1,4,0,-2,44,0,-2,·,·,·,·
CCCCCCN1C=C/C(=C\C=C(C#N)C#N)c2ccccc21,4,-1,-4,4,-2,1,·,·,·,·
CCCNC(=S)NNC(=O)c1cc(-c2cccnc2)nc2ccccc12,25,-1,-13,15,1,-5,·,·,·,·
Cc1ccc(-n2nnc(-c3nccs3)n2)cc1,-7,0,0,14,1,-4,·,·,·,·
N#CCCN1CCC(N)=NC1=NC#N,·,·,·,·,1,·,·,·,·,·
COCc1cc(N2CCNC[C@@H]2C)ccc1N1CCN(Cc2ccccc2)[C@@H](C)C1,·,·,·,·,-1,·,·,·,·,·
Nc1[nH]c(C(=O)c2ccc(Cl)cc2)c(-c2ccc(Br)cc2)c1C(=O)NCCc1c[nH]c2ccccc12,·,·,·,·,0,·,·,·,·,·
